Activity calls are given as the source filed them. No cut-off for these calls is given here.
How the values were obtained:
[1] = target: Epidermal growth factor receptor (Homo sapiens, UniProt P00533, C797S/L858R/T790M); assay: Inhibition of EGFR L858R/T790M/C797S triple mutant (unknown origin) using fluoresceine-labelled poly-GT peptide as substrate incubated for 1 hr by TR-FRET assay
[2] = target: RAC-beta serine/threonine-protein kinase (Homo sapiens) (UniProt P31751); assay: Inhibition of His-tagged full length human recombinant AKT2 expressed in baculovirus expression system at 1 uM by Z'-LYTE assay
How it was run: (§1)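 Z'-LYTE FRET kinase panel; phosphorylation of a reference peptide measured with ATP at each enzyme's Km. Compounds tested in 1% DMSO at 0.1 and/or 1 μM. Values are means of two independent experiments with standard deviations.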

[3] = target: AMP-activated protein kinase, AMPK (Homo sapiens) (UniProt P54646+O43741+P54619+Q9UGJ0+Q9Y478+Q13131+Q9UGI9); assay: Inhibition of human recombinant AMPK at 1 uM by Z'-LYTE assay; assay type: protein-complex assay; how it was run: as §1
[4] = target: T1, Aurora kinase A (Homo sapiens) (UniProt O14965); assay: Inhibition of His-tagged human full length recombinant AURKA expressed in baculovirus expression system at 1 uM by Z'-LYTE assay; how it was run: as §1
T1 sequence (whole entry): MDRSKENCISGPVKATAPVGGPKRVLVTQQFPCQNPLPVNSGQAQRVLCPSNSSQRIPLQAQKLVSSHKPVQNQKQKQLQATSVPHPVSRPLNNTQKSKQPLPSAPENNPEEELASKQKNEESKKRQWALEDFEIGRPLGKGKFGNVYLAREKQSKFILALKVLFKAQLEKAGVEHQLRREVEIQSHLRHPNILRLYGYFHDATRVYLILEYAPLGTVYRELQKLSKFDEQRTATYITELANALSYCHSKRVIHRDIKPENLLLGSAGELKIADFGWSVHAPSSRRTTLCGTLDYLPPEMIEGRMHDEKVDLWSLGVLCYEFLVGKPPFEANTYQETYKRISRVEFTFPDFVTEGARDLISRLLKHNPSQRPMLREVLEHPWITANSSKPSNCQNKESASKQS

[5] = target: Cyclin-dependent kinase 2 (Homo sapiens) (UniProt P24941); assay: Inhibition of human recombinant CDK2 at 1 uM by Z'-LYTE assay; how it was run: as §1
[6] = target: Cyclin-dependent kinase 5 (Homo sapiens) (UniProt Q00535); assay: Inhibition of GST/His-tagged human full length recombinant CDK5 expressed in baculovirus expression system at 1 uM by Z'-LYTE assay; how it was run: as §1
[7] = target: Tyrosine-protein kinase Blk (Homo sapiens) (UniProt P51451); assay: Inhibition of His-tagged human full length recombinant BLK expressed in baculovirus expression system at 1 uM by Z'-LYTE assay; how it was run: as §1
[8] = target: Tyrosine-protein kinase Lck (Homo sapiens) (UniProt P06239); assay: Inhibition of human recombinant LCK at 1 uM by Z'-LYTE assay; how it was run: as §1
[9] = target: Proto-oncogene tyrosine-protein kinase Src (Homo sapiens) (UniProt P12931); assay: Inhibition of C-terminal His-tagged human recombinant SRC expressed in baculovirus expression system at 1 uM by Z'-LYTE assay; how it was run: as §1
[10] = target: Mitogen-activated protein kinase 3 (Homo sapiens) (UniProt P27361); assay: Inhibition of GST-tagged human full length recombinant ERK1 expressed in Escherichia coli at 1 uM by Z'-LYTE assay; how it was run: as §1
[11] = target: Fibroblast growth factor receptor 4 (Homo sapiens) (UniProt P22455); assay: Inhibition of His-tagged human recombinant FGFR4 ([…] residues) expressed in baculovirus expression system at 1 uM by Z'-LYTE assay; how it was run: as §1
[12] = target: T2, Inhibitor of nuclear factor kappa-B kinase subunit beta (Homo sapiens) (UniProt O14920); assay: Inhibition of GST-tagged human full length recombinant IKKbeta expressed in baculovirus expression system at 1 uM by Z'-LYTE assay; how it was run: as §1
T2 sequence (whole entry): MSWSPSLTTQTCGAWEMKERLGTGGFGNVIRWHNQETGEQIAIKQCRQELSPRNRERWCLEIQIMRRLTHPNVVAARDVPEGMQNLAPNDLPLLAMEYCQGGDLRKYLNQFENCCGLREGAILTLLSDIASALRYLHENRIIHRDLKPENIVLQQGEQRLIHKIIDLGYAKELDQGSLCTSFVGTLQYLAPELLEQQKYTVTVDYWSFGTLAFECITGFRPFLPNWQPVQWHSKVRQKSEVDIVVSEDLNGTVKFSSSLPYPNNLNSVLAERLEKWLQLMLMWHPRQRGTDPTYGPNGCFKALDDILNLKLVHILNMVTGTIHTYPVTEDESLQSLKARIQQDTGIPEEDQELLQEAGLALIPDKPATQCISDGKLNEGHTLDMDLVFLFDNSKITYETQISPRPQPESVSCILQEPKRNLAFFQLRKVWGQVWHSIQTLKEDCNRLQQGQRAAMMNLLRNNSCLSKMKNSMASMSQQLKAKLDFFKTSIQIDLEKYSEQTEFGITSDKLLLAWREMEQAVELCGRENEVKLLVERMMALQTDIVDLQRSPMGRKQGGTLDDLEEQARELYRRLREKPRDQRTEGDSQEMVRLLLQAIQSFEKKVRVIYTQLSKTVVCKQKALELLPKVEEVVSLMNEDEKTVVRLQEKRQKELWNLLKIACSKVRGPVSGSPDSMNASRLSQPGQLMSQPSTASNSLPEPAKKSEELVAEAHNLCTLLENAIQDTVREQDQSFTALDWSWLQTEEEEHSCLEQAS

[13] = target: Tyrosine-protein kinase JAK1 (Homo sapiens) (UniProt P23458); assay: Inhibition of GST-tagged human recombinant JAK1 (866 to 1154 residues) expressed in baculovirus expression system at 1 uM by Z'-LYTE assay; how it was run: as §1
[14] = target: Mitogen-activated protein kinase 14 (Homo sapiens) (UniProt Q16539); assay: Inhibition of GST-tagged human full length recombinant p38 alpha expressed in Escherichia coli at 1 uM by Z'-LYTE assay; how it was run: as §1
[15] = target: Platelet-derived growth factor receptor alpha (Homo sapiens) (UniProt P16234); assay: Inhibition of GST-tagged human recombinant PDGFR alpha (550 to 1089 residues) expressed in baculovirus expression system at 1 uM by Z'-LYTE assay; how it was run: as §1
Chain of Platelet-derived growth factor receptor alpha (Homo sapiens) (P16234 whole entry, the tested form may be a part): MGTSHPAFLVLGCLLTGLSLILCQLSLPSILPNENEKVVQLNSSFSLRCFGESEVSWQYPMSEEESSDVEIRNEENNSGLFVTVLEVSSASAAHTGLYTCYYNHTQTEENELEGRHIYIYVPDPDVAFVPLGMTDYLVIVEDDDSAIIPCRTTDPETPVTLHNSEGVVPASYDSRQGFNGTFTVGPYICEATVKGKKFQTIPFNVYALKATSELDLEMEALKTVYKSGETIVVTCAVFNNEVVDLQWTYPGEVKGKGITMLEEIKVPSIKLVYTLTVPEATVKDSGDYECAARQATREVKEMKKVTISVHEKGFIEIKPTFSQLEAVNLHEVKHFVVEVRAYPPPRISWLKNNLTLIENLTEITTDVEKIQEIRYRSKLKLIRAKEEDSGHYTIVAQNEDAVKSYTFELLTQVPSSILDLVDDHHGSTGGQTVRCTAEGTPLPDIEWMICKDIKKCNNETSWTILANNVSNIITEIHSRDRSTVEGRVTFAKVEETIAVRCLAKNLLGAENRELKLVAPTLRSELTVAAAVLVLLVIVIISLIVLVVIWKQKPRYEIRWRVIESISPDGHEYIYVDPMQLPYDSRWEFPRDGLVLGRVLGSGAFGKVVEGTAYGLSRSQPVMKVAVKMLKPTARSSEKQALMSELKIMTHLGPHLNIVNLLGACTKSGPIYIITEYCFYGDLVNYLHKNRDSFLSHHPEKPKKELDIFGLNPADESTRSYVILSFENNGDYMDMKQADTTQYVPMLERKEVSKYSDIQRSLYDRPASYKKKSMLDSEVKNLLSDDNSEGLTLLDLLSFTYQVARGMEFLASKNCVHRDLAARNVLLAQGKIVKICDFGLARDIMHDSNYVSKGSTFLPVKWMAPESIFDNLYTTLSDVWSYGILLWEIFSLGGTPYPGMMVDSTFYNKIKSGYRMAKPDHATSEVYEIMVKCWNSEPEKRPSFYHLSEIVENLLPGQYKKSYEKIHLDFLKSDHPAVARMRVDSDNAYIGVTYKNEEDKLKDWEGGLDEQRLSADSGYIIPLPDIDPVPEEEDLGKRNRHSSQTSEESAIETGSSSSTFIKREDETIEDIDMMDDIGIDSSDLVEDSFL

[16] = target: Rho-associated protein kinase 1 (Homo sapiens) (UniProt Q13464); assay: Inhibition of GST-tagged human recombinant ROCK1 (1 to 535 residues) expressed in baculovirus expression system at 1 uM by Z'-LYTE assay; how it was run: as §1
Chain of Rho-associated protein kinase 1 (Homo sapiens) (Q13464 2-1354 limits assumed): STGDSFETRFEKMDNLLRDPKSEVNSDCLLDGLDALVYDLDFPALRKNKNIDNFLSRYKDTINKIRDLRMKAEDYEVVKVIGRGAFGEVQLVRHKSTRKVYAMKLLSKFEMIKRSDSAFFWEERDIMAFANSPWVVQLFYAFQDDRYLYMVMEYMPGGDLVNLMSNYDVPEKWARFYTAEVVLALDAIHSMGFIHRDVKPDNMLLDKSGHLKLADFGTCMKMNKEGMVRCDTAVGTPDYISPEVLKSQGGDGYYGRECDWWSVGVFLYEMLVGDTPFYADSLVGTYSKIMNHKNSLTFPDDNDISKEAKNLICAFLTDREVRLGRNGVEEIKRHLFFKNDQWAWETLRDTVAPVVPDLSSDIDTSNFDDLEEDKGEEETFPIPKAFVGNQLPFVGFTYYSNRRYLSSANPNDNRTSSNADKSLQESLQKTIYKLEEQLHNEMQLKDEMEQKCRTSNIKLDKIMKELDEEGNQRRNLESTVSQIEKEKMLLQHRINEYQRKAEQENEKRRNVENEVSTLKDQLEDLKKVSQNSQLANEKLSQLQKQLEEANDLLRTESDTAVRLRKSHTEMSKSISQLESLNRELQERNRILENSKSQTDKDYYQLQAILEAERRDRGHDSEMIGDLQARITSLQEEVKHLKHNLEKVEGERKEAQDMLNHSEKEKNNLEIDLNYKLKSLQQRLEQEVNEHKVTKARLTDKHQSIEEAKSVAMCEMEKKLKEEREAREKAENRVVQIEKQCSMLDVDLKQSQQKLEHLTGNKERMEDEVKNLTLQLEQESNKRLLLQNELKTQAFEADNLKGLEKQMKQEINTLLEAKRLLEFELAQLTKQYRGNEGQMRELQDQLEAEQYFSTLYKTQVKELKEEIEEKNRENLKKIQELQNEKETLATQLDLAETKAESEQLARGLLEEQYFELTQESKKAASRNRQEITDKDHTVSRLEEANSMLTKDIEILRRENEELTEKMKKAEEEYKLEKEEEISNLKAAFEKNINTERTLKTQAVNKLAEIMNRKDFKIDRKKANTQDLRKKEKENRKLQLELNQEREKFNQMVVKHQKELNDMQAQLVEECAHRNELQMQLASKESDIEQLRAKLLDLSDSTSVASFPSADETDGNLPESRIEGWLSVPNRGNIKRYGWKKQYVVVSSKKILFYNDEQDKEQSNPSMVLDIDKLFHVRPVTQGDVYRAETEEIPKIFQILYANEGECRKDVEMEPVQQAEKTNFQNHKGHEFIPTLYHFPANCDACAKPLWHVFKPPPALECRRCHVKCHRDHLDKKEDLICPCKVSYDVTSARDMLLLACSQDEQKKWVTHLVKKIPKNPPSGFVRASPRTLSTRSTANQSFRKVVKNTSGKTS

[17] = target: Vascular endothelial growth factor receptor 2 (Homo sapiens) (UniProt P35968); assay: Inhibition of His-tagged human recombinant VEGFR2 (789 to 1356 residues) expressed in baculovirus expression system at 1 uM by Z'-LYTE assay; how it was run: as §1
Chain of Vascular endothelial growth factor receptor 2 (Homo sapiens) (P35968 whole entry, the tested form may be a part): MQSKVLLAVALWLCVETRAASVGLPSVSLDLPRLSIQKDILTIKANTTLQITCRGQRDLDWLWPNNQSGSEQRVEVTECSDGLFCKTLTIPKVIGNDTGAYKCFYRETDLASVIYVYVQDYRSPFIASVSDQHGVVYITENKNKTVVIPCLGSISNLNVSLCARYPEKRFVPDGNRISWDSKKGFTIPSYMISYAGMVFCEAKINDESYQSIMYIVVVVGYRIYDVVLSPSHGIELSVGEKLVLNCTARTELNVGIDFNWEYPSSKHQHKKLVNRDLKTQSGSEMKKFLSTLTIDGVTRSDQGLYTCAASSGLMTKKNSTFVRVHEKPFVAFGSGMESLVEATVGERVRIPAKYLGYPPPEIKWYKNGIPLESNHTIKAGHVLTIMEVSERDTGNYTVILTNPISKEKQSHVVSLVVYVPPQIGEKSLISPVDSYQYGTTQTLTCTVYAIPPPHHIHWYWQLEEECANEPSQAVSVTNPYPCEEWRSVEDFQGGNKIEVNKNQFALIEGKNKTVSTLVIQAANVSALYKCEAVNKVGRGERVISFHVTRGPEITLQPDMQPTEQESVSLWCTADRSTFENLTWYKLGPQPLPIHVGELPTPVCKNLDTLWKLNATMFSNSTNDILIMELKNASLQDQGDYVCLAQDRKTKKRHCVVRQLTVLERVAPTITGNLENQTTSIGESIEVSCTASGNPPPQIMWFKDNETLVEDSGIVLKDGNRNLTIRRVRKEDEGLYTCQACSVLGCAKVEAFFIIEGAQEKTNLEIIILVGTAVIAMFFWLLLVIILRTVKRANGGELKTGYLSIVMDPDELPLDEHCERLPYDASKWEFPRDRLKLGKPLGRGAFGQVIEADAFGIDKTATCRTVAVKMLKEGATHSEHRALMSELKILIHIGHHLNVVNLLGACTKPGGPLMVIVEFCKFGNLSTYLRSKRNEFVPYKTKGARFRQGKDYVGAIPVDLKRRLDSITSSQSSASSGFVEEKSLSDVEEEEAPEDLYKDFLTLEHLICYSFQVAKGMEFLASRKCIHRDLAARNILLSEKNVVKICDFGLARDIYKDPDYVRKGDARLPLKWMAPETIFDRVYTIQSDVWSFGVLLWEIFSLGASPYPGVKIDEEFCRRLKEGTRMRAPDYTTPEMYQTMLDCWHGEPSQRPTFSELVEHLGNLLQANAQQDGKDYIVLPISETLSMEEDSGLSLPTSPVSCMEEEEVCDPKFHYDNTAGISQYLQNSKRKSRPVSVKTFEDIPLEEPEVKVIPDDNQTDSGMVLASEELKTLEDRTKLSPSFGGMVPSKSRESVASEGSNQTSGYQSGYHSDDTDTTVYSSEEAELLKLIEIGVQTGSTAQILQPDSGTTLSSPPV

BaF3 [18] = assay: Cytotoxicity against mouse BaF3 cells harboring EGFR L858R/T790M/C797S triple mutant assessed as inhibition of cell proliferation measured after 72 hrs by MTS assay; assay type: functional, cell-based; conditions: BaF3, 72 h
How it was run: (§2)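 Ba/F3 cells carrying the respective EGFR triple mutant, grown in RPMI-1640 with 2 mM glutamine and 10% FBS at 37°C, 5% CO2. Seeded 20000 cells/well and treated the same day with increasing concentrations (DMSO ≤0.1% final). Viability read by MTS after 72 h, expressed as % inhibition versus untreated controls; at least three independent experiments.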

BaF3 [19] = assay: Cytotoxicity against mouse BaF3 cells harboring EGFR del19/T790M/C797S triple mutant assessed as inhibition of cell proliferation measured after 72 hrs by MTS assay; assay type: functional, cell-based; how it was run: as §2

Chain of Epidermal growth factor receptor (P00533 25-1210 T790M/C797S/L858R limits assumed): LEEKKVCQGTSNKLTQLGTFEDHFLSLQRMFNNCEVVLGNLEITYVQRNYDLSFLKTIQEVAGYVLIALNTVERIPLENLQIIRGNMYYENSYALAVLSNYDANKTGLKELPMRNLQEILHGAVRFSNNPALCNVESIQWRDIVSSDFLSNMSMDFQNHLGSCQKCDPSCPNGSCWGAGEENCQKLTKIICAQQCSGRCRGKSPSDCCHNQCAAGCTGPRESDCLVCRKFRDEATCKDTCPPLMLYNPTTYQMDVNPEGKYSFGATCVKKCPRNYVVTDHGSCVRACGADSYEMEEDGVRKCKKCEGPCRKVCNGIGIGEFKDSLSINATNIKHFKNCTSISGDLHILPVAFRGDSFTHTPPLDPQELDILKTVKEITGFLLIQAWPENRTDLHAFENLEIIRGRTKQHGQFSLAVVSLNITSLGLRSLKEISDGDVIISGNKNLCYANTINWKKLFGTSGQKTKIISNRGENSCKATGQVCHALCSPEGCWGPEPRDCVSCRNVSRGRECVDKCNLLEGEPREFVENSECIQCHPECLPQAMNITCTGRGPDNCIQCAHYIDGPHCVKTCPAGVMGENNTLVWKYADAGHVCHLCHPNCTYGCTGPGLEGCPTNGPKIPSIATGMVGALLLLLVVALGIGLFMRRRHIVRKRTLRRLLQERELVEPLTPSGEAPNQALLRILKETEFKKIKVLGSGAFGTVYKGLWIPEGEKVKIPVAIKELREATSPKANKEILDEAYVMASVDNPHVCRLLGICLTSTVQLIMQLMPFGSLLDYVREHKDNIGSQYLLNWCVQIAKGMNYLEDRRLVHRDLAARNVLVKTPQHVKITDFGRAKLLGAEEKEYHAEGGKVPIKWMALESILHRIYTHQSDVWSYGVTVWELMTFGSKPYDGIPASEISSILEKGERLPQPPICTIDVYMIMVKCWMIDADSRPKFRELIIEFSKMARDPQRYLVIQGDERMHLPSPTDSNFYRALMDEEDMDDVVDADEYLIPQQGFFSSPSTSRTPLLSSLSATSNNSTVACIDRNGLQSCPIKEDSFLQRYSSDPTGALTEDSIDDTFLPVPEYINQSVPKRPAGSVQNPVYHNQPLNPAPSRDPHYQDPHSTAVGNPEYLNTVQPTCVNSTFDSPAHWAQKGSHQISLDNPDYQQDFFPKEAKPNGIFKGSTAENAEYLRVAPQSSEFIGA

In the case of `C=CS(=O)(=O)Nc1cccc(Nc2nc(Nc3ccc(N4CCN(C(C)=O)CC4)cc3OC)ncc2Cl)c1`, the IC50 [1] is reported as 675 nM.
For `COc1cc(N2CCN(C(C)=O)CC2)ccc1Nc1ncc(Cl)c(Nc2cccc(NCCS(=O)(=O)F)c2)n1`, the IC50 [1] was 458 nM.
`COc1cc(N2CCN(C(C)=O)CC2)ccc1Nc1ncc(Cl)c(Nc2cccc(C(=O)Oc3ccc(F)cc3)c2)n1` was tested, and the IC50 [1] was > 10000 nM.
For `COc1cc(N2CCN(C(C)=O)CC2)ccc1Nc1ncc(Cl)c(Nc2cccc(NC(C)=O)c2)n1`, the IC50 [1] was 1100 nM, the inhibition [2] was “inactive” and the inhibition [3] was “inactive”. For the same molecule, the inhibition [4] was “inactive”, the inhibition [5] was “inactive” and the inhibition [6] was “inactive”. The inhibition [7] was “inactive”, the inhibition [8] was “inactive” and the inhibition [9] was “inactive”. For the same molecule, the inhibition [10] was “inactive”, the inhibition [11] was “inactive” and the inhibition [12] was “inactive”. For the same molecule, the inhibition [13] was “Active”, the inhibition [14] was “inactive” and the inhibition [15] was “Active”. The inhibition [16] was “inactive” and the inhibition [17] was “Active”.
`C=CC(=O)Nc1cc(Nc2nccc(-c3cn(C)c4ccccc34)n2)c(OC)cc1N(C)CCN(C)C` [OSIMERTINIB] was tested, and the IC50 (BaF3 [18]) was > 3000 nM and the Activity (BaF3 [19]) was “inactive”.
In the case of `COc1cc(N2CCN(C(C)=O)CC2)ccc1Nc1ncc(Cl)c(Nc2cccc(NC(=O)CCl)c2)n1`, the IC50 [1] is reported as 946 nM.
